# How the values were obtained:
# xanthine oxidase [1] = molecular target: T1, xanthine oxidase (Bos taurus, UniProt P80457); experiment: Uric acid formation catalyzed by XO; format: biochemical
# How it was run: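 Xanthine oxidase (Grade IV) was run in 40 mM sodium carbonate with 0.1 mM EDTA, pH 10.0, at 25 °C. Xanthine was 0–200 µM, and test compound came from a 10 mM DMSO stock. Start with 0.04 unit XO and record uric acid at 293 nm for 60 s. Rate came from the linear rise, against a DMSO control. IC50 was taken at 200 µM xanthine. Mode and kinetic parameters were fitted from ≥3 separate runs.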
# xanthine oxidase [2] = molecular target: T1, xanthine oxidase; experiment: O2- generation catalyzed by XO; format: biochemical
# [3] = Scavenging of DPPH radicals and initial scavenging rate; settings: for DPPH activity: 20 min, 25 °C, pH 5.5
# How it was run: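 DPPH (3 mM ethanolic stock) was mixed with 100 mM acetate buffer (pH 5.5) and ethanol. Test compound (10 mM DMSO stock) was added, with DMSO as control, and kept at 25 °C for 20 min. Absorbance was read at 517 nm (ε = 8.32 X 103). The initial rate came from the absorbance drop just after compound addition. Runs were done ≥3 times.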
# T1 sequence (P80457 whole entry): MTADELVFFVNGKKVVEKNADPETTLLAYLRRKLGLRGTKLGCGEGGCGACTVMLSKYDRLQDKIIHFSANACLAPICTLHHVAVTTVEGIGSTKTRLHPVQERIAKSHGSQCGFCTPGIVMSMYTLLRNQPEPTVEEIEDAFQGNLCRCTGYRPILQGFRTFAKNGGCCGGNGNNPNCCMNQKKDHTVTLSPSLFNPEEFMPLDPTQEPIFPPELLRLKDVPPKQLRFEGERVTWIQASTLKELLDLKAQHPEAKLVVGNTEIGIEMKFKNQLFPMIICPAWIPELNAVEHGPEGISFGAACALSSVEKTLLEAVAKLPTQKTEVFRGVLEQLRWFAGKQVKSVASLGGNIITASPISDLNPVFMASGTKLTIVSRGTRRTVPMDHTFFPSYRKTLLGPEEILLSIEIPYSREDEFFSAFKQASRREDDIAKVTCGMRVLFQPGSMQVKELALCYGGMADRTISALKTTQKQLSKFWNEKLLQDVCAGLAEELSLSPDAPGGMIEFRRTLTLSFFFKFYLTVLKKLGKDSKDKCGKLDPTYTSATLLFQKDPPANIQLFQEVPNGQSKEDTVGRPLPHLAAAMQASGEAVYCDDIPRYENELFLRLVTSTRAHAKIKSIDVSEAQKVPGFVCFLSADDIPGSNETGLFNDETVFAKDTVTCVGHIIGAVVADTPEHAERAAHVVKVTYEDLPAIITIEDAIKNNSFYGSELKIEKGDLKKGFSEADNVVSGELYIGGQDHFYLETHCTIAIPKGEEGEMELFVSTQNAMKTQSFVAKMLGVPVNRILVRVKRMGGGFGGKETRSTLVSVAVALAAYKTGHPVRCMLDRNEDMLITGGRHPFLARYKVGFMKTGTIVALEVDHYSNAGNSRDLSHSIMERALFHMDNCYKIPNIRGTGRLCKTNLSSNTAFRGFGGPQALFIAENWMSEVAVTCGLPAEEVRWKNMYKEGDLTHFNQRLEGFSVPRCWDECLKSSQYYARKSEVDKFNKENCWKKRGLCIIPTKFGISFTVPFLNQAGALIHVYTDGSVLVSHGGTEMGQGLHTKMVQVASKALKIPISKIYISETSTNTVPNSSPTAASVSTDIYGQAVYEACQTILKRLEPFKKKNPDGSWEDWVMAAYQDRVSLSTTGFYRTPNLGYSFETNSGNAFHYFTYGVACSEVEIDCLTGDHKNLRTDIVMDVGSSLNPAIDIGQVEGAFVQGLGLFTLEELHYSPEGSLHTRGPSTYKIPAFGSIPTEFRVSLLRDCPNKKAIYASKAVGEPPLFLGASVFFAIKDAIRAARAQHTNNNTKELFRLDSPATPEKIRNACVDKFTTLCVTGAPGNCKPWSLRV
IC50 (xanthine oxidase [1]) [µM],Ki (xanthine oxidase [1]) [µM],IC50 (xanthine oxidase [2]) [µM],Ki (xanthine oxidase [2]) [µM],"K’i, inhibition of O2- generation using xanthine oxidase (xanthine oxidase [2]; mixed type kinetics, xanthine 0 – 200 µM, pH 10.0) [µM]",Inhibition kinetics (mode) of O2- generation (xanthine oxidase [2]; xanthine 0 – 200 µM),Inhibition kinetics (mode) of uric acid formation (xanthine oxidase [1]; versus xanthine),SMILES,DPPH activity [3],Initial rate of DPPH scavenging ([3]; after the addition of sample solution) [µmol/L/s]
15 ± 5,6.7 ± 1.6,4.5 ± 0.4,2.2 ± 0.1,21.1 ± 1.0,mixed type,,"Oc1cc(O)cc(/C=C/c2ccc(O)c(O)c2)c1 [Piceatannol (6), Piceatannol]",2.45 ± 0.13 DPPH molecules / a molecule of stilbene compound,3.75
34 ± 4,7.7 ± 0.7,21 ± 3,7.1 ± 1,,,competitive inhibition,"Oc1ccc(/C=C/c2cc(O)cc(O)c2)cc1 [Resveratrol (1), Resveratrol]",0.72 ± 0.27 DPPH molecules / a molecule of stilbene compound,
> 50,,124 ± 16,43 ± 5,,,,"COc1cc(/C=C/c2ccc(O)cc2)cc(OC)c1 [Pterostilbene (5), Pterostilbene]",0.74 ± 0.10 DPPH molecules / a molecule of stilbene compound,
> 50,,49 ± 1,19 ± 2,,,,"OC[C@H]1O[C@@H](Oc2cc(O)cc(/C=C/c3ccc(O)cc3)c2)[C@H](O)[C@@H](O)[C@@H]1O [Resveratrol-3-glucoside (2), Resveratrol-3-glucoside]",0.59 ± 0.15 DPPH molecules / a molecule of stilbene compound,
